In ChEMBL document CHEMBL3112511, “1,2-Dihydro-2-oxopyridine-3-carboxamides: the C-5 substituent is responsible for functionality switch at CB2 cannabinoid receptor” (Eur J Med Chem, 2014):
Calls of active or inactive are those of the source. The rule behind the calls is not given here.

Legend:
[1] = test system: HEK293; assay: Selectivity index, ratio of Ki for human recombinant CB1 receptor expressed in HEK293 cell membranes to Ki for human recombinant CB2 receptor expressed in HEK293 cell membranes; type: cell-based
[2] = biological target: T1, Cannabinoid receptor 2 (Homo sapiens, UniProt P34972); assay: Displacement of [3H]CP55,940 from human recombinant CB2 receptor expressed in HEK293 cell membranes after 90 mins
[3] = biological target: Cannabinoid receptor 1 (Homo sapiens, UniProt P21554); assay: Displacement of [3H]CP55,940 from human recombinant CB1 receptor expressed in HEK293 cell membranes after 90 mins
[4] = Selectivity ratio of EC50 for CB1 receptor in rat cerebellar membranes to EC50 for human CB2 receptor expressed in CHO membranes; type: cell membranes
[5] = biological target: T1, Cannabinoid receptor 2; assay: Agonist activity at human CB2 receptor expressed in CHO membranes by [35S]GTPgammaS binding assay; type: functional, cell membranes
Procedure, shortened: (§1)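 [35S]GTPgammaS binding in membranes from hCB2-transfected CHO cells; stimulation or inhibition of constitutive activity measured from dose-response curves. Mock-transfected cell membranes as control. Three independent experiments in duplicate.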

[6] = biological target: Cannabinoid receptor 1 (Rattus norvegicus, UniProt P20272); assay: Agonist activity at CB1 receptor in rat cerebellar membranes by [35S]GTPgammaS binding assay; type: functional, cell membranes, Cerebellum, Membrane
Procedure, shortened: (§2)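 [35S]GTPgammaS binding in rat cerebellar membranes as CB1R-mediated G protein activity; compounds tested for stimulation or antagonism. Three independent experiments in duplicate.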

[7] = biological target: Cannabinoid receptor 1 (Rattus norvegicus) (UniProt P20272); assay: Agonist activity at CB1 receptor in rat cerebellar membranes at <10 uM by [35S]GTPgammaS binding assay; type: functional, cell membranes; conditions: Cerebellum, Membrane; procedure, shortened: as §2
[8] = biological target: Cannabinoid receptor 1 (Rattus norvegicus) (UniProt P20272); assay: Antagonist activity at CB1 receptor in rat cerebellar membranes at <10 uM by [35S]GTPgammaS binding assay; type: functional, cell membranes; conditions: Cerebellum, Membrane; procedure, shortened: as §2
[9] = biological target: T1, Cannabinoid receptor 2; assay: Inverse agonist activity at human CB2 receptor expressed in CHO membranes by [35S]GTPgammaS binding assay; type: functional, cell membranes; procedure, shortened: as §1
[10] = biological target: T1, Cannabinoid receptor 2; assay: Neutral antagonist activity at human CB2 receptor expressed in CHO membranes by [35S]GTPgammaS binding assay in presence of SR144528; type: functional, cell membranes
Procedure, shortened: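 [35S]GTPgammaS binding in hCB2-CHO membranes; compound added against inverse agonist SR144528 at 3 nM to assess reversal of its response. Three independent experiments in duplicate.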

[11] = biological target: T1, Cannabinoid receptor 2; assay: Competitive antagonist activity at human CB2 receptor expressed in CHO membranes assessed as inhibition of HU-210-induced [35S]GTPgammaS binding; type: functional, cell membranes; conditions: read-out: pA2 (converted)
Procedure, shortened: (§3)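 [35S]GTPgammaS binding in hCB2-CHO membranes; test compound against HU210 (1 nM for single-point reversal; full HU210 dose-responses for competitive analysis, pA2 derived). Three independent experiments in duplicate.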

[12] = biological target: T1, Cannabinoid receptor 2; assay: Partial inverse agonist activity at human CB2 receptor expressed in CHO membranes by [35S]GTPgammaS binding assay relative to basal control; type: functional, cell membranes; procedure, shortened: as §1
[13] = biological target: T1, Cannabinoid receptor 2; assay: Antagonist activity at human CB2 receptor expressed in CHO membranes assessed as inhibition of HU-210-induced [35S]GTPgammaS binding; type: functional, cell membranes; procedure, shortened: as §3

T1 sequence (P34972 whole entry): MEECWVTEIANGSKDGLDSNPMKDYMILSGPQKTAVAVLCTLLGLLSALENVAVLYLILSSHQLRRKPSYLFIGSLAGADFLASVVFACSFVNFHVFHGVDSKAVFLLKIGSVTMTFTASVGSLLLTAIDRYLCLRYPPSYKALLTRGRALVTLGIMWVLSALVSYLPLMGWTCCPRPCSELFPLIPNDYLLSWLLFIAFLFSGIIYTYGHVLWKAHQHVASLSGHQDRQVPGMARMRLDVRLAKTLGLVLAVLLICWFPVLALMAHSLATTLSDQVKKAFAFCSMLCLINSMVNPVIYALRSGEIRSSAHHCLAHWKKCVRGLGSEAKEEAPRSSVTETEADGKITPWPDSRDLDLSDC
Cannabinoid receptor 1 (Homo sapiens, UniProt P21554), sequence (P21554 whole entry): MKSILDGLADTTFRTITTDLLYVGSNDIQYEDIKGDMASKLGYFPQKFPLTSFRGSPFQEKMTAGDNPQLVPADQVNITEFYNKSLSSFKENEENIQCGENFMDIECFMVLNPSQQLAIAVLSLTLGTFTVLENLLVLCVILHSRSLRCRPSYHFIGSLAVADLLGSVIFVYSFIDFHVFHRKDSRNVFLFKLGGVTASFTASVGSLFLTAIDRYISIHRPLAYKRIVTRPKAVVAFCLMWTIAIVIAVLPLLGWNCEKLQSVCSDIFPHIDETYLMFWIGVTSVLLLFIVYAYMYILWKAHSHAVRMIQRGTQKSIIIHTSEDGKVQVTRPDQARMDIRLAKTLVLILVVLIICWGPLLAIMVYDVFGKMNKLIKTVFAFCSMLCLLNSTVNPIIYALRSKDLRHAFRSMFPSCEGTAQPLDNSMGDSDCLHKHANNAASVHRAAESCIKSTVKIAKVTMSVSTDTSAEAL
Cannabinoid receptor 1 (Rattus norvegicus), sequence (P20272 whole entry): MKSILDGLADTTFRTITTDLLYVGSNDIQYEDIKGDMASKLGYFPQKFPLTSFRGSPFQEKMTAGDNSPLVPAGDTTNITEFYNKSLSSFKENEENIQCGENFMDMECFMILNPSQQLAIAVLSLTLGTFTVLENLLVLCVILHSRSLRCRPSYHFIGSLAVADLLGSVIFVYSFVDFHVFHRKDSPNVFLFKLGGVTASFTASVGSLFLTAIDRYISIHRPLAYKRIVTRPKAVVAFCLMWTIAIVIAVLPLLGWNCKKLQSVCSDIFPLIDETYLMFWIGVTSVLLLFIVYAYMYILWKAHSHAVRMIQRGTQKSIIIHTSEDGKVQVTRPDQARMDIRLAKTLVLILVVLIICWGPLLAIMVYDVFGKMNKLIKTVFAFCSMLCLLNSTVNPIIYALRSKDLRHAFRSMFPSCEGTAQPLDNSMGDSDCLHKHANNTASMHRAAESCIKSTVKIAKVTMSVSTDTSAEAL
Cannabinoid receptor 1 (Rattus norvegicus, UniProt P20272), sequence (P20272 whole entry): as above

Structure (SMILES) | Ratio Ki [1] | Ki [2] [nM] | Ki [3] [nM] | further results
O=C(NC1CCCCCC1)c1cc(Br)cn(Cc2ccc(F)cc2)c1=O | 4 | 2.2 | 8.8 | 
O=C(NC1CCCCCC1)c1cccn(Cc2ccc(F)cc2)c1=O | 5.5 |  |  | Ratio EC50 [4]: 200; EC50 [5]: 6.31 nM; EC50 [6]: 1580 nM
CC1CCC(NC(=O)c2cccn(Cc3ccccc3)c2=O)CC1 (stereo not drawn) | 7.3 | 53 | 386 | 
O=C(O)CCCn1cccc(C(=O)NC2CCCCCC2)c1=O |  | > 10000 | > 10000 | 
CCOC(=O)CCCn1cccc(C(=O)NC2CCCCCC2)c1=O |  | 1830 | > 10000 | 
CC1CCC(NC(=O)c2cccnc2OCc2ccccc2)CC1 (stereo not drawn) | 5.2 | 594 | 3090 | 
O=C(NC1CCCCCC1)c1cccn(Cc2ccccc2)c1=O | 7 | 8 | 56 | 
CC1CCC(NC(=O)c2cccn(Cc3ccc(F)cc3)c2=O)CC1 (stereo not drawn) | 14.6 | 4.8 | 70 | 
O=C(NC1CCCCCC1)c1cc(/C=C/c2ccccc2)cn(Cc2ccc(F)cc2)c1=O | 3 | 7.9 | 24 | 
O=C(NC1CCCCCC1)c1cccn(Cc2ccc(I)cc2)c1=O | 6.8 | 187 | 1270 | 
O=C(NC1CCCCCC1)c1cccn(Cc2cccc(I)c2)c1=O | 4.6 | 397 | 1830 | 
CC1CCC(NC(=O)c2cccn(CCO)c2=O)CC1 (stereo not drawn) |  | > 10000 | > 10000 | 
O=C(NC1CCCCCC1)c1cccnc1OCc1ccccc1 | 4 | 481 | 1920 | 
O=C(NC1CCCCCC1)c1cc(-c2ccc(F)cc2)cn(Cc2ccc(F)cc2)c1=O | 8.6 | 2.8 | 24 | 
O=C(NC1CCCCCC1)c1cc(Br)cn(CCN2CCOCC2)c1=O | 3.7 | 65 | 243 | 
CCCn1cccc(C(=O)NC2CCC(C)CC2)c1=O (stereo not drawn) |  | 583 | > 10000 | 
O=C(NC1CCCCCC1)c1cc(-c2ccccc2)cn(Cc2ccc(F)cc2)c1=O | 29 | 1.2 | 35 | Activity [7]: inactive; Activity [8]: inactive; IC50 [9]: 1.58 nM
CCCCn1cc(Br)cc(C(=O)NC2CCCCCC2)c1=O | 4.5 | 5.1 | 23 | 
CCOC(=O)/C=C/c1cc(C(=O)NC2CCCCCC2)c(=O)n(Cc2ccc(F)cc2)c1 | 1.8 | 13.7 | 24.8 | 
O=C(NC1CCCCCC1)c1cc(-c2ccc(F)cc2)cn(CCN2CCOCC2)c1=O | 43.4 | 63 | 2730 | 
O=C(NC1CCCCCC1)c1cccn(Cc2ccc(Cl)cc2)c1=O | 13.1 | 4.2 | 55 | 
COc1ccc(-c2cc(C(=O)NC3CCCCCC3)c(=O)n(Cc3ccc(F)cc3)c2)cc1 | 63 | 1 | 63 | Activity [10]: Active; Activity [7]: inactive; Kb [11]: 100 nM; Activity [12]: 88%; inhibition [13]: Dose-dependent effect; Activity [8]: inactive; Activity [5]: inactive
CC1CCC(NC(=O)c2cccn(CCCO)c2=O)CC1 (stereo not drawn) |  | > 10000 | > 10000 | 
CC1CCC(NC(=O)c2cccnc2OCc2ccc(F)cc2)CC1 (stereo not drawn) | 11 | 80 | 884 | 
CCCCn1cccc(C(=O)NC2CCC(C)CC2)c1=O (stereo not drawn) | 15.6 | 104 | 1620 | 
CCCCOc1ncc(Br)cc1C(=O)NC1CCCCCC1 |  | 396 | > 10000 | 
